Series [1] has as its system HCT-116. In words: Induction of cell cycle arrest in human HCT116 cells assessed accumulation at G2/M phase at 10 uM incubated for 48 hrs by propidium iodide staining based flow cytometry (reference value: 11.88%). The format is functional. The gist of the method: (§1)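 2×10⁵ cells per well, adhered overnight, then treated 48 h at 5 or 10 μM. Cells fixed in cold 70% ethanol overnight, RNase A treated 30 min at 37 °C, PI stained 15 min at 4 °C. DNA content measured by flow cytometry; phase distribution compared with untreated control.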
In general terms: In flow cytometry, cells or beads pass a laser one at a time.

For series [2], the system named is HCT-116. In words: Induction of apoptosis in human HCT116 cells assessed as early apoptotic cells level at 5 uM incubated for 48 hrs by Annexin V-FITC and propidium iodide staining based flow cytometry. It is filed as functional. The gist of the method: (§2)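 2×10⁵ cells per well, adhered overnight, then exposed 48 h to compound at 1, 5 or 10 μM. Annexin V-FITC/PI double staining, read by flow cytometry. Annexin V+/PI− counted as early apoptotic, Annexin V+/PI+ as late. Gambogic acid 1 μM comparator.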

Series [3] relates to HCT-116. In words: Induction of morphological changes in human HCT116 cells assessed as induction of slow growth at 1 to 10 uM incubated for 48 hrs by Hoechst 33342 staining based fluorescence microscopy. The format is functional, cell-based.
Series [4] concerns MKN-45. Nature of the series: Antiproliferative activity against human MKN45 cells incubated for 72 hrs by MTT assay. It is filed as functional, cell-based. Conditions: MKN-45, 72 h. The essentials:
(§3)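 5×10³ cells per well preincubated 12 h at 37 °C, 5% CO₂. Medium replaced with fresh medium containing compound at various concentrations, DMSO ≤0.1%, for 72 h at 37 °C. MTT 0.5 mg/mL final added for 2 h; formazan dissolved in DMSO, A570 read; viability expressed relative to untreated cells.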
Background: Formazan colour is commonly taken as a measure of viable cells.

Series [5] has as its system HCT-116. Nature of the series: Induction of apoptosis in human HCT116 cells assessed as induction of chromatin congregation at 1 to 10 uM incubated for 48 hrs by DAPI staining based fluorescence microscopy. The format is functional, cell-based. The following applies: in the assay text read “Hoechst 33342” for “DAPI”. The essentials: (§4)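 After 48 h exposure to 1, 5 or 10 μM, nuclei stained with DAPI (methods name Hoechst 33342). Chromatin condensation and nuclear pyknosis scored by fluorescence microscopy at 400× against untreated cells.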

For series [6], the system named is HCT-116. In words: Induction of cell cycle arrest in human HCT116 cells assessed reduction in accumulation at G1 phase at 5 to 10 uM incubated for 48 hrs by propidium iodide staining based flow cytometry. The format is functional. The essentials: as §1
Series [7] concerns HCT-116. Nature of the series: Induction of cell cycle arrest in human HCT116 cells assessed reduction in accumulation at S phase at 5 to 10 uM incubated for 48 hrs by propidium iodide staining based flow cytometry. The format is functional. The gist of the method:
as §1

Series [8] concerns HCT-116. In words: Antiproliferative activity against human HCT116 cells incubated for 72 hrs by MTT assay. It is filed as functional, cell-based. The following applies: HCT-116, 72 h. The essentials: as §3
Series [9] relates to A549. In words: Antiproliferative activity against human A549 cells incubated for 72 hrs by MTT assay. The format is functional, cell-based. The following applies: A549, 72 h. The essentials:
as §3

Series [10] concerns MDA-MB-231. Nature of the series: Antiproliferative activity against human MDA-MB-231 cells incubated for 72 hrs by MTT assay. The format is functional, cell-based. Conditions: MDA-MB-231, 72 h. The gist of the method: as §3
Series [11] can be described thus: Cytotoxicity against human NCM460 cells assessed as cell viability at 50 uM incubated for 72 hrs by MTT assay. The format is cell-based. The following applies: read-out: Activity. The essentials:
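NCM460 colon cells exposed to compound at 0.1, 1, 2, 5, 10, 20, 30, 40 and 50 μM; viability expressed as percent. Media carried penicillin G, streptomycin and 10% FBS; culture at 37 °C, 5% CO₂.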

Series [12] concerns HCT-116. Nature of the series: Induction of morphological changes in human HCT116 cells assessed as induction of cell distortion at 1 to 10 uM incubated for 48 hrs by Hoechst 33342 staining based fluorescence microscopy. The format is functional.
Series [13] relates to HCT-116. Nature of the series: Induction of apoptosis in human HCT116 cells assessed as early apoptotic cells level at 1 uM incubated for 48 hrs by Annexin V-FITC and propidium iodide staining based flow cytometry. The format is functional. The gist of the method: (§5)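 HCT116 seeded 2 × 10⁵ cells/well, adhered overnight, then exposed to compound for 48 h. Annexin V-FITC/PI double staining, read by flow cytometry. Early apoptotic cells counted as Annexin V+/PI− (lower right quadrant), late apoptotic as Annexin V+/PI+ (upper right). Culture at 37 °C, 5% CO₂, medium with 10% FBS and penicillin/streptomycin, DMSO ≤0.1%.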

In series [14] the test system is HCT-116. Nature of the series: Induction of apoptosis in human HCT116 cells assessed as late apoptotic cells level at 5 uM incubated for 48 hrs by Annexin V-FITC and propidium iodide staining based flow cytometry. It is filed as functional. The essentials:
as §2

Series [15] has as its system HepG2. In words: Antiproliferative activity against human HepG2 cells incubated for 72 hrs by MTT assay. The format is functional, cell-based. Conditions: HepG2, 72 h. The gist of the method: as §3
For series [16], the system named is HCT-116. In words: Induction of apoptosis in human HCT116 cells assessed as induction of […] pyknosis at 1 to 10 uM incubated for 48 hrs by DAPI staining based fluorescence microscopy. The following applies: in the assay text read “Hoechst 33342” for “DAPI”. It is filed as functional, cell-based. The essentials:
as §4

Series [17] concerns HCT-116. Nature of the series: Induction of morphological changes in human HCT116 cells assessed as induction of tensile deformation at 1 to 10 uM incubated for 48 hrs by Hoechst 33342 staining based fluorescence microscopy. The format is functional, cell-based.
Series [18] concerns HCT-116. Nature of the series: Induction of apoptosis in human HCT116 cells assessed as late apoptotic cells level at 10 uM incubated for 48 hrs by Annexin V-FITC and propidium iodide staining based flow cytometry. It is filed as functional. The gist of the method:
as §2

For series [19], the system named is HCT-116. In words: Induction of cell cycle arrest in human HCT116 cells assessed accumulation at G2/M phase at 5 uM incubated for 48 hrs by propidium iodide staining based flow cytometry (reference value: 11.88%). It is filed as functional. The gist of the method:
as §1

The species named for series [20] is Danio rerio. Nature of the series: Anti-angiogenic activity in zebrafish-guided angiogenesis model assessed as reduction in inter-segmental blood vessels measured at 72 hpf by fluorescence microscopy. The format is functional. The gist of the method: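 Tg(fli-1:EGFP) zebrafish embryos, dechorionated at 24 hpf, 20 per group, kept in embryo water containing compound at 28.5 °C for a further 48 h. All compounds screened first at 50 μM; active ones titrated for minimum effective dose. At 72 hpf embryos anesthetized in 0.016% tricaine and intersegmental vessels imaged by fluorescence microscopy. SU5416 positive control.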

The test system of series [21] is HCT-116. Nature of the series: Induction of apoptosis in human HCT116 cells assessed as late apoptotic cells level at 1 uM incubated for 48 hrs by Annexin V-FITC and propidium iodide staining based flow cytometry. The format is functional. The gist of the method:
as §5

The subject of series [22] is HCT-116. In words: Reduction in alpha-tubulin protein expression in human HCT116 cells at 1 to 10 uM incubated for 48 hrs by Western blot analysis. It is filed as functional, cell-based. The essentials: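 After 48 h treatment, cells lysed in buffer of 100 mM Tris-Cl pH 6.8, 4% SDS, 20% glycerol, 200 mM β-mercaptoethanol, 1 mM PMSF, aprotinin. Lysates spun 12000g for 30 min at 4 °C and protein quantified by BCA. Proteins run on 10% SDS-PAGE, semi-dry transferred to PVDF, probed overnight at 4 °C with anti-α-tubulin 1:1000 and GAPDH 1:1000 loading control, then HRP secondary. ECL detection with densitometry.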
A general note: A western blot detects proteins with antibodies after separation by electrophoresis.

Series [23] has as its system HCT-116. In words: Induction of apoptosis in human HCT116 cells assessed as early apoptotic cells level at 10 uM incubated for 48 hrs by Annexin V-FITC and propidium iodide staining based flow cytometry. It is filed as functional. The essentials:
as §2

The source made the active and inactive calls. The calls are words filed in the database; no cut-off is given here.

One may read the IC50 as the concentration at which inhibition is half-maximal. A high value points to weaker potency. `COc1cc(CCc2ccccc2Cl)cc(OC)c1O`: the Activity in series [1] was 82.47%; in [2] it was 34.5%; in [3], “Dose-dependent effect”; in series [12] it was “Dose-dependent effect”; in [13] it was 24.8%; in [14], 22.4%. Besides, the Activity entry was “Dose-dependent effect” in [17]; 37.2% in series [18]; 85.22% in series [19]; 18.1% in series [21]; 36.9% in [23]. Also, the half-inhibitory concentration (IC50) in [4] worked out at 24.5 µM; in series [8] it was 0.25 µM; in series [9], 2.13 µM; in [10], 21.1 µM; in series [15], 2.19 µM. The outcome in series [5], in series [6], in series [7], in [16] and in [22] was Active. The viability at 72 h, 50 µM in series [11] turned out to be 84.4%. Also, the MED in series [20] lay in the range of 0.62 to 1.25 µM.

The values above are taken from ChEMBL document CHEMBL4390700, “Design, synthesis and antitumour and anti-angiogenesis evaluation of 22 moscatilin derivatives” (Bioorg Med Chem, 2019).
